Rows were chosen to be rich in hits. Some 12% of all compounds tested hit in one or more screens of this group.
ABCG2 block: human ABCG2 inhibition, ABCB1 as counter-screen. AID 1325. IgMXP3 cells, JC-1 efflux, flow cytometry. Q9UNQ0. inhibition, % at 6.6 µM. 0.1% of 190,000 active;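 active = inhibition above 80%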;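 also: 0% = DMSO and 100% = nicardipine control wells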
Target sequence (Q9UNQ0 whole entry, looked up): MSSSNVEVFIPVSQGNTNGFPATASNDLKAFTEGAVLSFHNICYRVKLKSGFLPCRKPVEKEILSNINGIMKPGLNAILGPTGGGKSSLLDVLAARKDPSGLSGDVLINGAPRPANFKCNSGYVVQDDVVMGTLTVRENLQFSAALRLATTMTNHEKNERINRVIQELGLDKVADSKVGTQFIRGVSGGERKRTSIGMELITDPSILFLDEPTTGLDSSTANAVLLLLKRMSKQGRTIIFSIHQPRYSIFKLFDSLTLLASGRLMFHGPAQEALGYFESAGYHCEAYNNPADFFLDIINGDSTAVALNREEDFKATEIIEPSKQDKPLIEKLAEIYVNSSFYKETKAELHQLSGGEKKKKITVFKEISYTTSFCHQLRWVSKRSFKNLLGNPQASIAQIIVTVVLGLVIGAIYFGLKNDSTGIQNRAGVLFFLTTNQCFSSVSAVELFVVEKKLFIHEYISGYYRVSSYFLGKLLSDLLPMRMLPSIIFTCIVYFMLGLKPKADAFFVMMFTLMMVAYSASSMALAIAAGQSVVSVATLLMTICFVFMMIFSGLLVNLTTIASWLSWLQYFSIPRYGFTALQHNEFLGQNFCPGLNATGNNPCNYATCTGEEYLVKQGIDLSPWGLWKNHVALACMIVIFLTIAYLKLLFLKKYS
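Assay system – ABCG2 IgMXP3 and barcoded ABCB1 CCRF-Adr cell mix · Input – 3 million cells/mL in well · Reagent – JC-1 fluorescent substrate · Compound – single test compound dose, 6.6 µM final · Timing – 10 min exposure at 25 °C with rotation, no wash · Detection – flow cytometry of retained JC-1 fluorescence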
L major viab: inhibitors of Leishmania major promastigote growth; Leishmania major promastigotes, resazurin fluorescence viability; inhibition, % at 10 µM; 9% of 200,000 active; AID 1063; in the data active = inhibition above about 50%;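 also: promastigotes grown with compound for 44 hours at 28 °C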
RAM network inh: blocks the yeast RAM network | S. cerevisiae dse1pr::URA3 reporter, 5-FOA growth OD615, 2 d; analog-sensitive cbk1-as2 kinase mutant strain | inhibition, % at 50 µM | 1.8% of 190,000 active;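 active = inhibition above a set limit, 3 SD over mean compound inhibition, cut at about 8.4% in these data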;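 also: 0% = DMSO-only wells with no growth and 100% = 10 µM 1-NA-PP1 full growth; inhibition rescues growth on 5-FOA so higher OD means more RAM inhibition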
WT yeast gro inh: growth inhibition of WT yeast, mitochondrial fusion screen; mitochondrial fusion phenotypic screen, WT strain; inhibition, % at 10 µM; 2.1% of 190,000 active; AID 1362; in the data active = inhibition above about 58%; tested in S. cerevisiae
ABCB1 block: human ABCB1 inhibition, ABCG2 as counter-screen. P08183. CCRF-Adr cells, JC-1 efflux, flow cytometry. inhibition, % at 6.6 µM. 0.067% of 190,000 active. AID 1326; in the data active = inhibition above about 40%;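 also: 0% = vehicle and 100% = reference inhibitor; higher value means more JC-1 retained so stronger ABCB1 efflux block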
Active calls of the source: *; . = no result given.

SMILES	ABCG2 block	L major viab	RAM network inh	WT yeast gro inh	ABCB1 block
Clc1ccc(-c2nc(N3CCCCC3)nc3ccccc23)cc1	-0.3	-1.7	6.0	59.4*	-0.2
COc1cc(C(=O)NC(=S)N(C)Cc2ccccc2)cc(OC)c1OC	7.5	-10.7	3.1	7.9	0.6
Cc1ccc(CNC(=O)c2csc3c2CCCCC3)cc1	1.2	-1.3	3.4	-5.3	0.4
CCOC(=O)CON1C(=O)C(=O)N(OCC(=O)OCC)C2CCCCC21 (stereo not drawn)	1.8	-4.6	0.8	9.1	0.6
COc1ccc(/C=C(\NC(=O)c2ccccc2)C(=O)OCC2CCCN3CCCCC23)cc1OC (stereo not drawn)	2.2	72.5*	1.2	-7.2	-0.2
O=S(Cc1ccc(Br)cc1)Cc1nnc(SCc2ccc(Cl)cc2)n1-c1ccccc1 (stereo not drawn)	-0.7	1.4	2.3	5.7	0.2
Cc1ccc(NC(=O)c2ccc3snnc3c2)cc1	2.3	14.3	0.4	-7.7	0.0
Cc1ccc2cc(CN(Cc3ccc4c(c3)OCO4)Cc3nnnn3Cc3ccco3)c(=O)[nH]c2c1C	7.5	68.5*	6.8	16.1	4.1
Cc1cc(/C=N/NC(N)=S)c(C)n1-c1ccc(Br)cc1	13.4	99.5*	1.0	5.1	3.4
N#Cc1c(NC(=O)c2ccccc2Cl)n(Cc2ccccc2)c2nc3ccccc3nc12	11.2	-6.0	3.1	-0.6	-1.9
N#CCCN(C(=O)COC(=O)c1ccc(CNS(=O)(=O)c2ccc(F)c(Cl)c2)cc1)c1ccc(F)cc1	30.1	96.6*	11.1*	-11.2	1.0
O=C(Nc1ccccc1N1CCN(c2ccc(F)cc2)CC1)C12CC3CC(CC(C3)C1)C2	3.6	99.6*	-0.4	45.1	0.6
CN1CCN(c2ccccc2NC(=O)COc2ccc(Br)cc2)CC1	3.2	74.4*	0.9	22.4	4.2
CC(C)(C)c1ccc(S(=O)(=O)Nc2ccc(Cc3ccncc3)cc2)cc1	4.0	88.0*	0.3	58.8*	3.1
Cc1cc(C)nc(SCc2ccc(F)cc2)n1	1.4	-6.2	-0.6	-23.6	-0.2
O=C(COc1ncnc2sccc12)N1CCN(C(=O)c2ccco2)CC1	-1.5	-6.1	0.1	-1.1	-0.9
CC(=O)c1sc2nc(C)cc(C)c2c1N	8.2	7.6	-0.9	1.0	0.8
COc1ccc(-c2cc3ccccc3n2CC(O)CN2CCOCC2)cc1 (stereo not drawn)	4.1	-1.5	-1.3	-0.8	2.3
O=C(COc1ccc(Br)cc1CNC1CCCC1)Nc1ccccc1	5.0	53.1*	0.0	20.0	1.5
Cc1ccc(-c2cc(C(F)F)n3ncc(C(=O)N4CCN5CCCC5C4)c3n2)cc1 (stereo not drawn)	2.9	55.2*	2.6	65.7*	0.6
O=C(c1cc(COc2ccc(F)cc2F)on1)N1CCCC(c2ccccc2)C1 (stereo not drawn)	9.2	-4.0	6.3	45.0	2.6
CCN1CCN(CC(=O)Nc2sc3c(c2C#N)CCC(C)C3)CC1 (stereo not drawn)	3.4	100.4*	0.5	37.8	1.8
O=C(CNC(=O)c1ccccc1Cl)N/N=C/c1ccc([N+](=O)[O-])s1	34.0	99.1*	1.4	-21.5	0.2
COC(=O)C1=C(SC)N(c2ccccc2)C(c2ccccc2)CC1=O (stereo not drawn)	2.8	-1.8	0.0	6.2	0.0
Cc1nn(-c2cc(N3CCCCCC3)ccc2[N+](=O)[O-])c(=O)c2ccccc12	-1.2	46.7	1.4	3.7	0.4
SMILES	ABCG2 block	L major viab	RAM network inh	WT yeast gro inh	ABCB1 block
O=C(/C=C/c1ccc(Cl)cc1)NCc1ccco1	16.4	51.0*	-0.4	-3.1	0.3
Cc1c(C(=O)OCC(C)(C)CN(C)C)oc2ccccc12	0.4	-4.3	1.9	6.4	0.0
Cc1ccc(S(=O)(=O)Nc2cc(C(C)C)c(O)cc2C)cc1	23.9	76.0*	0.8	-14.1	0.8
COc1ccc(CNCCC(c2ccccc2)c2ccc3c(c2)OCO3)cc1 (stereo not drawn)	2.3	100.5*	-0.4	-10.8	3.6
c1ccc(-n2c(-c3cccs3)nc3nc4ccccc4nc32)cc1	-3.2	-1.0	1.2	-1.6	-0.5
CC(Sc1ccc(Cl)cc1)C(=O)Nc1ccc(S(=O)(=O)N2CCOCC2)cc1 (stereo not drawn)	5.2	13.5	3.2	-15.7	1.0
N/C(=N/O)c1ccccc1N1CCC(Cc2ccccc2)CC1	0.1	23.3	0.1	70.0*	-0.5
Cc1csc(=Nc2c(C)n(C)n(-c3ccccc3)c2=O)n1Cc1ccccc1	-3.0	-5.3	3.1	-17.6	-0.3
Cc1ccc(C(=O)N2CCN(CCNC(=O)C(=O)NC(C)C)CC2)cc1	1.8	-8.0	-0.6	-10.7	1.4
